Results as given in the RNAGym collection of RNA variant scans (doi:10.1126/science.aae0568).
Fewer inactive variants are shown than the library holds.

B1: tRNA (parent)
chain: GUUCCGUUGGCGUAAUGGUAACGCGUCUCCCUCCUAAGGAGAAGACUGCGGGUUCGAGUCCCGUACGGAACG

Variants of: B1
Experiment: yeast fitness relative to wild type (ratio to wild type); higher = fitter; tRNA-Arg(CCU), competitive growth, 37 C, YPD
Method in brief: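 The tRNA-Arg(CCU) gene variants were made by chemical synthesis with a 3% per-site mutation rate at 69 sites and inserted at the native genomic locus of Saccharomyces cerevisiae. After pooling, the strains were competed in YPD at 37°C for 24 hours in six parallel replicates. Gene amplicons from the start population and each end population were read by 100-nucleotide paired-end sequencing, and Darwinian fitness relative to wild type was taken from genotype frequency changes. Genotypes needed ≥ 100 starting reads, and estimates < 0.5 were set to 0.5.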

Variant | yeast fitness
GUUCCGUUAGCGUAAUGGUAACGCGUCACCCUCCUAAGGACAAGACUGCGGGUUCGAGUCCCGUCCCGAACG [G9A U28A G41C A65C G67C] | 0.579
GUUCCGUUCGCGUUAUGGUACCGCGUCUCCCUCCUAAGGAGAAGACUGCGGGUUCGAGUCCCGUACGGAACG [G9C A14U A21C] | 0.61
GUUCCGUUCGCGUACUGGUAACGCGUCUCCCUCCUAAGGAGAAGAUUGCGGGUUCGAGUCCCGUACGGAACG [G9C A15C C46U] | 0.592
GUUCCGUUAGCGUAAUGGUAACGCGUCACCCUCCUAAGGAGAAGACUGCGGGUUCGAGUCCUGUACGAAACG [G9A U28A C62U G68A] | ≤ 0.5
GUUCCGUUCGCGUGAUGGUAACGCGUCUCCCUCCUAAGGAGAAGACUGCGGGUUCGAGUCCUCUACGGACCG [G9C A14G C62U G63C A70C] | ≤ 0.5
GUUCCGUUCGCGUACAGGUAACGCGUCUCCCUCCUAAGGAGAAGACUGCGGGUUCGAGUCCCGUACGGACCG [G9C A15C U16A A70C] | ≤ 0.5
GUUCCGUUCGCGUAGUAGUAACGCGUAUCCGUCCUAAGGAGAAGACUGCAGGUUCGAGUCCCGUACGGAACG [G9C A15G G17A C27A C31G G50A] | ≤ 0.5
GUUCCGUUCGCGUAAUGGUGACGCGCCUCCCUCCUAAGGAGAAGACUGCGGGUUCGAGUCCCGUACGGAACG [G9C A20G U26C] | ≤ 0.5
GUUCCGUUCGCGUAAUGGUCACGCGUCUCCCUCCUAAGGAGAAGGGUGCAGGUUCGAGUCCCGUACGGAACG [G9C A20C A45G C46G G50A] | ≤ 0.5
GUUCCGUUCGCGUCAUGGUAACGCGUCUCCCUCCUAAGGAGAACACUGCGGGUUCGAGUCCCGGACGGACCG [G9C A14C G44C U64G A70C] | ≤ 0.5
GUUCCGUUAGCGUAAUGGUAACGCGUCACCCUCCUAAGGAGAAGACUGCGGGUUUGAGUCCCGUACGAAACG [G9A U28A C55U G68A] | ≤ 0.5
GUUCCGUUCGCGUCAUGGUAACGCGUCUCCCUCCUAAGGAGAACACUGCGGGUUCGUGUCCCGUACGGAACG [G9C A14C G44C A57U] | ≤ 0.5
GUUCCGUUCGCGUCAUGGUAACGCGUCUCCCUCCUAAGGAGAACACUGCGGGUUCGCGUCCCGUACGGAACG [G9C A14C G44C A57C] | 0.573
GUUCCGUUCGCGUACUGGUAACGCGUCUCCCUCCCAAGGAGAAGACUGCGGGUUCGAGACCCAUACGGAACG [G9C A15C U35C U59A G63A] | ≤ 0.5
GUUCCGUUCGCGUACUGGUAACGCGUCUCCCUCCUAAGGAGAAGACUGCGGGCUGGAGUCCCGUACGGAACG [G9C A15C U53C C55G] | ≤ 0.5
GUUCCGUUAGCGUAAUGGUAACGCGUCUCCCACCUAAGGAGAAGACUCCGGGUUCGAGUCCCGUACGGAACG [G9A U32A G48C] | 0.531
GUUCCGUUCGCGUUAUGGUAACGCGUCUCCCUCCUAAGGAGAAGACUGCGGGUUCGAGUCCCGUACGGGACG [G9C A14U A69G] | ≤ 0.5
GUUCCGUUCGCGUAGUGGUAGCGCGUCUCCCUCCUAAGGAGAAGACUAGGGGUUCGAGUACCGUACGGAACG [G9C A15G A21G G48A C49G C60A] | ≤ 0.5
GUUCCGUUAGCGUAAUGGUAACGCGUCUCCCUCCUAAGGAGAAGACUGCGGGUUCGAGACCCGUACGGGACG [G9A U59A A69G] | 0.697

Variant | yeast fitness
GUUCCGUUCGCGUAUUGGUACCGCGUCUACCUCCUAAGGAGAAGACUGCGGGUUCGAGUCCCGUACGGAACG [G9C A15U A21C C29A] | 0.773
GUUCCGUUCGCGUUAUGGUAACGCGUCUCCCUCCUAAGGAGAAGACUGCCGGUUCGAGUCCCGUACGGAACG [G9C A14U G50C] | 0.682
GUUCCGUUCGCGUAAUGGUAACGCGUCUCCCUCCUAAGGAGAAGACUGCGGGUUCGAGUCCCGUACGGAACG [G9C] | 0.853
GUUCCGUUAGCGUAAUGGUAACGCGUCGCCCUCCUAAGGCGGAGACUGCGGGUUCGAGUCCCGUACGGCACG [G9A U28G A40C A42G A69C] | 0.963
GUUCCGUUCGCGUGAUGGUAACGCGUCUCCCUCCUAAGGAGAAGACUGGGGGUUCGAGUCCCGUACGGAACG [G9C A14G C49G] | ≤ 0.5
GUUCCGUUCGCGUCAUGGUAACGCGUCUCCCUCCUAAGGAGAAGACUGCGGGUUCGGGUCCCGUACGGAACG [G9C A14C A57G] | ≤ 0.5
GUUCCGUUAGCGUAAUGGUAACGCGUCUCCCUCCUAAGGAGAAGACUGCGGGUACGAGUCCCGUACGGCACG [G9A U54A A69C] | 0.746
GUUCCGUUAGCGUAAUGGUAACGCGUCUCCCUCCCAAGGAGUAGACUGCGGGUUCGAGUCCCAUACGGAACG [G9A U35C A42U G63A] | ≤ 0.5
GUUCCGUUCGCGUUAUGGUAACGCGUCUCCCUCCUAAGGAGAAGUCUGGGGGUUGGAGUCCCGUACCGAACG [G9C A14U A45U C49G C55G G67C] | ≤ 0.5
GUUCCGUUCGCGUUAUGGUAACGGGUCUCCCUCCGAAGGAGAAGACUGCGGGUUCGAGUCGCGUACGCAACG [G9C A14U C24G U35G C61G G68C] | ≤ 0.5
GUUCCGUUCGCGUAAUGGUCACGCGUCUCCAUCCUAAGGAGAAGACUGCGGGUUCGCGUCCCGUAAGGUACG [G9C A20C C31A A57C C66A A69U] | 0.572
GUUCCGUUAGCGUAAUGGUAACGCGUCUCCCCCCUAAGGAGAAGACUGCGGGUUCGAGUCCCGUACGGAACG [G9A U32C] | 0.943
GUUCCGUUAGCGUAAUGGUAACGCGUCUCCCUCCUAAGGAGAAGACUGCGGGUCCGAGUCGCGUACGGAACG [G9A U54C C61G] | 0.565
GUUCCGUUCGCGUUAUGGUAACGCGUCCCCCUCCGAAGGAGAAGACUGCGGGUUCGAGUCCCGUACGGAACG [G9C A14U U28C U35G] | 0.623
GUUCCGUUCGCGUACUGGUAACGCGUCUCCCUCCUUAGGAGAUGACUGCGGGUUCGAGUCCCGUACGGAACG [G9C A15C A36U A43U] | 0.738
GUUCCGUUCGCGUAGUGGUAACGCGUAUCCGUCCUAAGGAGAAGACUGCGGGUUCGAGUCUCGUACGGAACG [G9C A15G C27A C31G C61U] | ≤ 0.5
GUUCCGUUCGCGUGAUGGUAACGCGUCUCCCUCCUAAGGAGAAGACUGCGGGUUCGAGUCCCGUACGGAGCG [G9C A14G A70G] | 0.746
GUUCCGUUCGCGUGAUGGUAACGCGUCUCCCUCCUAAGGAGACGACUGCGGGUUCGAGUCCCGUACGGAACG [G9C A14G A43C] | ≤ 0.5
GUUCCGUUAGCGUAAUGGUAACGCGUCUCCCCGCUAGGGAGAAGACUGCGGAUUUGAGUCCCGUACGGAACG [G9A U32C C33G A37G G52A C55U] | 0.558
